Results reported in ChEMBL document CHEMBL4043299, “Repurposing a Library of Human Cathepsin L Ligands: Identification of Macrocyclic Lactams as Potent Rhodesain and Trypanosoma brucei Inhibitors” (J Med Chem, 2018).
In brackets after ≈: the same amount, converted by molar mass. Activity calls are given as the source filed them. The calls are words filed in the database; no cut-off is given here.

Key:
Cathepsin S = Cathepsin S (Homo sapiens, UniProt P25774); experiment: Inhibition of human cathepsin S
[1] = Drug uptake in bloodstream form of Trypanosoma brucei rhodesiense STIB 900 infected NMRI mouse blood at 25 mg/kg, ip bid administered for 4 consecutive days starting 3 days post infection measured at 4 hrs post last dose; format: ADME, organism-based; details: read-out: Drug uptake
[2] = Plasma concentration in rat at 3 mg/kg administered via infusion over 30 mins; format: ADME, organism-based; details: iv
Outline: (§1)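 Rats given 3 mg kg⁻¹ by infusion over 30 min, then sacrificed; plasma, brain and CSF concentrations measured; ratios to plasma derived; average of three independent measurements.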

[3] = Drug uptake in bloodstream form of Trypanosoma brucei rhodesiense STIB 900 infected NMRI mouse blood at 25 mg/kg, ip bid administered for 4 consecutive days starting 3 days post infection measured at 1 hr post last dose; format: ADME, organism-based; details: read-out: Drug uptake
Cathepsin K = molecular target: T1, Cathepsin K (Homo sapiens, UniProt P43235); experiment: Inhibition of human cathepsin K
T1 sequence (P43235 whole entry): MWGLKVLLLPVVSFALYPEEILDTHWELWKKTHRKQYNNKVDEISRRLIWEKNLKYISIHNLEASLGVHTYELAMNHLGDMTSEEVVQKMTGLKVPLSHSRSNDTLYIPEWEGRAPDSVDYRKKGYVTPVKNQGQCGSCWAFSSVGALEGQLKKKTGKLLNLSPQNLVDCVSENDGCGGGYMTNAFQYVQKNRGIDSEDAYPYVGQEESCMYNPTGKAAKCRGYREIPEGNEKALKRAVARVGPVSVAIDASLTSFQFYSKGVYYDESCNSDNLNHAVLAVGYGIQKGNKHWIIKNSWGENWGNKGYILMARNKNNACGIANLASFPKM

Cytochrome P450 2D6 = Cytochrome P450 2D6 (Homo sapiens, UniProt P10635); experiment: Inhibition of CYP2D6 in human liver microsomes using AMMC as substrate by fluorescence assay; format: ADME
[4] = Drug uptake in rat cerebrospinal fluid at 3 mg/kg administered via infusion over 30 mins; format: ADME, organism-based; details: iv, read-out: Drug uptake; outline: as §1
[5] = Half life in C57BL/6J mouse administered via iv as bolus dose by LC-MS/MS analysis; format: ADME, organism-based; details: in vivo
Outline: (§2)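 Male adult C57BL/6J mice, single i.v. bolus in N-methylpyrrolidinone/40% aqueous hydroxypropyl-γ-cyclodextrin (30/70); blood at 5, 15, 30 min, 1, 2, 4, 8 h; plasma by centrifugation, stored −20 °C; LC–MS/MS; non-compartmental analysis.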

[6] = system: Trypanosoma brucei rhodesiense; experiment: Antitrypanosomal activity against bloodstream form of Trypanosoma brucei rhodesiense STIB 900 assessed as parasite growth inhibition incubated for 24 to 48 hrs followed by 72 hrs recovery by Alamar blue assay; format: functional
[7] = Volume of distribution at steady state in C57BL/6J mouse administered via iv as bolus dose by LC-MS/MS analysis; format: ADME, organism-based; details: in vivo, read-out: Vdss; outline: as §2
[8] = system: Trypanosoma brucei rhodesiense; experiment: Antitrypanosomal activity against bloodstream form of Trypanosoma brucei rhodesiense STIB 900 infected in NMRI mouse assessed as mouse survival at 25 mg/kg, ip bid administered for 4 consecutive days starting 3 days post infection (reference value: 13 days); format: functional
Outline: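 T. b. rhodesiense STIB900 acute mouse infection model. Dosing was 25 mg/kg i.p. twice daily for 4 consecutive days, starting 3 days post-infection, at 0.1 mL/10 g. Three infected mice served as untreated controls without vehicle. Parasitaemia was followed by tail-blood smears twice weekly for two weeks, then weekly to day 60. Relapse day and mean survival days were recorded.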

[9] = Drug uptake in rat brain at 3 mg/kg administered via infusion over 30 mins; format: ADME, organism-based; details: iv, read-out: Drug uptake; outline: as §1
[10] = Ratio of drug level in rat CSF to plasma at 3 mg/kg administered via infusion over 30 mins; details: iv
[11] = Clearance in C57BL/6J mouse administered via iv as bolus dose by LC-MS/MS analysis; format: ADME, organism-based; details: in vivo; outline: as §2
[12] = system: Trypanosoma brucei rhodesiense; experiment: Antitrypanosomal activity against bloodstream form of Trypanosoma brucei rhodesiense STIB 900 infected in NMRI mouse assessed as days required to prevent relapse of trypanosome at 25 mg/kg, ip bid administered for 4 consecutive days starting 3 days post infection; format: functional
Outline: (§3)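 Mice infected with T. b. rhodesiense STIB900 (acute model); dosing from day 3 post-infection on four consecutive days, 25 mg kg⁻¹ i.p. twice daily, 0.1 mL/10 g; three infected-untreated controls; parasitaemia monitored by tail-snip blood smears twice weekly for two weeks, then weekly to day 60; relapse day recorded post-infection.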

[13] = Ratio of drug level in brain to plasma in C57BL/6J mouse administered via iv as bolus dose by LC-MS/MS analysis
Cytochrome P450 2C9 = Cytochrome P450 2C9 (Homo sapiens, UniProt P11712); experiment: Inhibition of CYP2C9 in human liver microsomes using MFC as substrate by fluorescence assay
Cathepsin B = Cathepsin B (Homo sapiens, UniProt P07858); experiment: Inhibition of human cathepsin B
[14] = Solubility of the compound at pH 6.5 by LYSA; format: physicochemical; details: buffer
Outline: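 Lyophilisation solubility assay at pH 6.5.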

Cytochrome P450 3A4 = Cytochrome P450 3A4 (Homo sapiens, UniProt P08684); experiment: Inhibition of CYP3A4 in human liver microsomes using DBF as substrate by fluorescence assay; format: ADME
[15] = Effective permeability of the compound after 15 hrs by PAMPA; format: physicochemical; details: read-out: Peff
[16] = system: Trypanosoma brucei rhodesiense; experiment: Antitrypanosomal activity against bloodstream form of Trypanosoma brucei rhodesiense STIB 900 infected in NMRI mouse assessed as reduction of parasitemia at 25 mg/kg, ip bid administered for 4 consecutive days starting 3 days post infection measured 24 hrs post last dose; format: functional, organism-based; outline: as §3
Cathepsin L2 = molecular target: T2, Cathepsin L2 (Homo sapiens, UniProt O60911); experiment: Inhibition of human cathepsin V
T2 sequence (O60911 whole entry): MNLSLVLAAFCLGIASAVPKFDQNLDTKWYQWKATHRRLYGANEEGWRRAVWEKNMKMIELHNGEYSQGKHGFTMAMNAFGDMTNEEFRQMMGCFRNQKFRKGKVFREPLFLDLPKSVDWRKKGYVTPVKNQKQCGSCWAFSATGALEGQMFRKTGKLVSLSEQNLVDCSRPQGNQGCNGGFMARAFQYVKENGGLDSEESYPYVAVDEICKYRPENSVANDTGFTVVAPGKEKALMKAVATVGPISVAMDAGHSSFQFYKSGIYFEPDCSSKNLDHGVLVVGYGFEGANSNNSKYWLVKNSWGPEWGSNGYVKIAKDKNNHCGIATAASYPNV

Procathepsin L = Procathepsin L (Homo sapiens, UniProt P07711); experiment: Inhibition of human CatL using Cbz-Phe-Arg-AMC as substrate measured over 30 mins by fluorimetric method
Mdr1a = experiment: Efflux ratio of permeability across pig LLC-PK1 cells expressing mouse Mdr1a at 1 uM after 3.5 hrs by LC-MS/MS analysis; format: ADME, cell-based, Sus scrofa
Outline: (§4)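 Porcine kidney LLC-PK1 cells stably transfected with human ABCB1 (MDR1) or mouse Abcb1a (Mdr1a). Cells were grown with 10% FCS and 100 ng/mL colchicine and seeded on permeable inserts, then assayed on day 4. Compound was added at 1 μM to the apical or basolateral side, and transport was run in both directions in triplicate at 37 °C, 5% CO2. Donor and receiver were sampled at 3.5 h and quantified by LC–MS/MS. Lucifer yellow was used as the monolayer tightness control.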

[17] = Drug uptake in bloodstream form of Trypanosoma brucei rhodesiense STIB 900 infected NMRI mouse blood at 25 mg/kg, ip bid administered for 4 consecutive days starting 3 days post infection measured at 16 hrs post last dose; format: ADME, organism-based; details: read-out: Drug uptake
[18] = system: Trypanosoma brucei brucei; experiment: Antitrypanosomal activity against Trypanosoma brucei brucei TC 221 assessed as parasite growth inhibition after 72 hrs by Alamar blue assay; format: functional; details: TC 221, 72 h
MDR1 = experiment: Efflux ratio of permeability across pig LLC-PK1 cells expressing human MDR1 at 1 uM after 3.5 hrs by LC-MS/MS analysis; format: ADME, cell-based, Sus scrofa; outline: as §4
[19] = Octanol-water intrinsic distribution co-efficient, log D of the compound at 100 uM at pH 7.4 after 16 to 22 hrs by CAMDIS assay; format: physicochemical
Outline: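 Distribution between octanol and aqueous buffer at pH 7.4, CAMDIS carrier-mediated system.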

Rhodesain = Rhodesain (Trypanosoma brucei rhodesiense, UniProt Q95PM0); experiment: Inhibition of Trypanosoma brucei rhodesiense rhodesain using Cbz-Phe-Arg-AMC as substrate by fluorimetric method
Outline: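 Fluorescence-based protease assay. IC50 was converted to Ki by the Cheng-Prusoff equation. Values are the average of two measurements, each run in duplicate.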

[20] = Ratio of drug level in rat brain to plasma at 3 mg/kg administered via infusion over 30 mins; details: iv

Sequence of Cytochrome P450 2C9 (P11712 whole entry): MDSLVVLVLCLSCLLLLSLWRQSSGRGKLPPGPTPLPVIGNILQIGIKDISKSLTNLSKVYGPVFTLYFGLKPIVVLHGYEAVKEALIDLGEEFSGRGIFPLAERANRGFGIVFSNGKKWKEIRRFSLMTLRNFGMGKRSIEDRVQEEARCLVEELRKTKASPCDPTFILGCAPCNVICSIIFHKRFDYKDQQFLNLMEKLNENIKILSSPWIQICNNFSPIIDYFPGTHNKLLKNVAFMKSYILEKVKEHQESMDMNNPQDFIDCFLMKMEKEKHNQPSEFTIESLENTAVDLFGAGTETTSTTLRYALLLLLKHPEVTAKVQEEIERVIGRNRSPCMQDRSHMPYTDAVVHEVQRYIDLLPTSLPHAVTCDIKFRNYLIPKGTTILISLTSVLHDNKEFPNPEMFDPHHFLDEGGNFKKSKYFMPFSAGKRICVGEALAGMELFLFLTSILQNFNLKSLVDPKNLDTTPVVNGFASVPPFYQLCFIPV
Sequence of Rhodesain (Q95PM0 whole entry): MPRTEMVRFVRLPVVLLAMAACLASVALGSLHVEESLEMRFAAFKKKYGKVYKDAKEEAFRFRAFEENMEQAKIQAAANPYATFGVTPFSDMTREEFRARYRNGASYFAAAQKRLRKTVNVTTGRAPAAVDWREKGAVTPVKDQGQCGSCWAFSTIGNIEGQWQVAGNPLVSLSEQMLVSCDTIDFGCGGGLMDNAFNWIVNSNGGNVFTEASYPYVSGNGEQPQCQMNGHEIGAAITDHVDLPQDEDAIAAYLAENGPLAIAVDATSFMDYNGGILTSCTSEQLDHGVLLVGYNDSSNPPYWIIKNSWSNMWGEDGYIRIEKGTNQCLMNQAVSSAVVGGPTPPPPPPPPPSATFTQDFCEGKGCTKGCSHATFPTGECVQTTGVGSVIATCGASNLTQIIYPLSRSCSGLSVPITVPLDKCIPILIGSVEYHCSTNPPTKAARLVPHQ
Sequence of Cathepsin S (P25774 whole entry): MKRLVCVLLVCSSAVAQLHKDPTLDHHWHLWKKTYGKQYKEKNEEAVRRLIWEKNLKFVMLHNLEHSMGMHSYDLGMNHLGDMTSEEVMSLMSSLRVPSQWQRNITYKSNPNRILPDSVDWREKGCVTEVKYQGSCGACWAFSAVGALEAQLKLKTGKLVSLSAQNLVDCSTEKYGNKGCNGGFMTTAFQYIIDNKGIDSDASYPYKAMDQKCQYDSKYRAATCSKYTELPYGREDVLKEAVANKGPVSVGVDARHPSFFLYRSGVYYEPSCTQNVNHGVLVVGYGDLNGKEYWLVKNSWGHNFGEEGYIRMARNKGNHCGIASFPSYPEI
Sequence of Procathepsin L (P07711 whole entry): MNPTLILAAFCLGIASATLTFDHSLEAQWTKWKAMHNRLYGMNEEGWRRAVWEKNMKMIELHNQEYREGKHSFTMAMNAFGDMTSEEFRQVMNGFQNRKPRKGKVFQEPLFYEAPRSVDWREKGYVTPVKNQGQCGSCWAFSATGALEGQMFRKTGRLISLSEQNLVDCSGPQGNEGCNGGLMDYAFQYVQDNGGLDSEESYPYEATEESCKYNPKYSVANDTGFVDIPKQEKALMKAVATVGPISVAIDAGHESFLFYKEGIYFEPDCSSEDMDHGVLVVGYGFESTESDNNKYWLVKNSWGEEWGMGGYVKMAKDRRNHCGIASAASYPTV
Sequence of Cytochrome P450 3A4 (P08684 whole entry): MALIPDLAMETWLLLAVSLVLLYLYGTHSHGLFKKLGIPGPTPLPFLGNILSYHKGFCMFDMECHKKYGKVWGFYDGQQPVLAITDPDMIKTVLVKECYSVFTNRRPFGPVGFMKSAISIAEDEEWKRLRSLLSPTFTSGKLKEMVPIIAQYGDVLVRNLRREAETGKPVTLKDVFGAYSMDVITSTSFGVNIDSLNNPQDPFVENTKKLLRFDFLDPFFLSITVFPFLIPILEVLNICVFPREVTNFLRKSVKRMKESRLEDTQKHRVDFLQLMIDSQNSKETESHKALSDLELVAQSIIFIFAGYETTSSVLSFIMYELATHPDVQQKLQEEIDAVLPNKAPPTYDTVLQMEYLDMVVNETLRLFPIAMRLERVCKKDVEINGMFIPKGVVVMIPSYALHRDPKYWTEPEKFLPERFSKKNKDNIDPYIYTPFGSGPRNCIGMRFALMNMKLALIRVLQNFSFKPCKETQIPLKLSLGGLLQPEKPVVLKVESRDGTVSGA
Sequence of Cytochrome P450 2D6 (P10635 whole entry, the tested form may be a part): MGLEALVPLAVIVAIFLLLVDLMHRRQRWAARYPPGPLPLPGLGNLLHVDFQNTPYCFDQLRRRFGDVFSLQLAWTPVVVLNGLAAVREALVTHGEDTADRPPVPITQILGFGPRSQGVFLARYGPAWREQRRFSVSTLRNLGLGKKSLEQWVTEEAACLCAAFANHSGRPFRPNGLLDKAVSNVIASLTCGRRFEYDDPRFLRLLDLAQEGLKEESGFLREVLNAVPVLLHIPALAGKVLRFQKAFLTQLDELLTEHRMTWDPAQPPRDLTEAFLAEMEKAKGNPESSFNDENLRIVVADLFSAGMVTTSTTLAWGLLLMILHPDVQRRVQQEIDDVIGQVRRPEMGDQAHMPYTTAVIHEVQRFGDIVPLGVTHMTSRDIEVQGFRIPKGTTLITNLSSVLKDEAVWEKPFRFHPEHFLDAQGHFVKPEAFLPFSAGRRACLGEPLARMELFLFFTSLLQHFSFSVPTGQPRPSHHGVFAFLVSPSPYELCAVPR

## N#CC1(NC(=O)[C@@H]2Cc3ccc(c(Cl)c3)OCCCCOc3cc(C(F)(F)F)ccc3C(=O)N2)CC1
Cathepsin S
  IC50: 2700 nM
[1]
  concentration at 4 h: 15.1 ng/mL
[2]
  concentration at 0.5 h: 404 ng/mL
[3]
  concentration at 1 h: 237 ng/mL
Cathepsin K
  IC50: ≥ 25 µM
Cytochrome P450 2D6
  IC50: 11 µM
[4]
  concentration at 0.5 h: 2.3 ng/mL
[5]
  half-life: 162 min
[6]
  IC50: 10 nM
[7]
  Vd: 7.2 L/kg
[8]
  Survival: 16.3 days
[9]
  concentration at 0.5 h: 256 ng/g
[10]
  Kp at 0.5 h: 0.006
[11]
  clearance: 79 mL/min/kg
[12]
  Time: 10.2 days
[13]
  Kp: < 0.5
Cytochrome P450 2C9
  IC50: 16 µM
Cathepsin B
  IC50: 9 µM
[14]
  solubility: 12 µg/mL (≈ 23 µM)
Cytochrome P450 3A4
  IC50: 43 µM
[15]
  Papp at 15 h: 0.4 ×10⁻⁶ cm/s
[16]
  Activity: Active
Cathepsin L2
  IC50: 1040 nM
Procathepsin L
  Ki: 10 nM
Mdr1a
  efflux ratio at 3.5 h, 1 µM: 53
[17]
  concentration at 16 h: 4.8 ng/mL
[18]
  IC50: 4 nM
MDR1
  efflux ratio at 3.5 h, 1 µM: 26
[19]
  logD at 100 µM: 3.7
Rhodesain
  Ki: 11 nM
[20]
  Kp at 0.5 h: 0.7
